The values below come from ChEMBL document CHEMBL1153311, “Inhibitory activity of prostaglandin E2 production by the synthetic 2'-hydroxychalcone analogues: Synthesis and SAR study” (Bioorg Med Chem Lett, 2009).

By IC50 is commonly meant the point on the concentration scale where inhibition reaches its midpoint.

In one assay the test system is RAW264.7. Kind of assay: Cytotoxicity against mouse RAW264.7 cells assessed as cell viability at 10 uM by MTT assay. Type of assay: functional. To be noted: read-out: Activity. In a few lines:
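RAW 264.7 mouse macrophage-like cells tested with or without LPS; viability read by MTT assay and reported as percent cell […]; values are the mean of three experiments.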
On the technique in general: Tetrazolium dyes change colour on reduction, which living cells bring about.

For assay [1], the target named is T1, Prostaglandin G/H synthase 2 (Mus musculus, UniProt Q05769).
T1 sequence (Q05769 whole entry): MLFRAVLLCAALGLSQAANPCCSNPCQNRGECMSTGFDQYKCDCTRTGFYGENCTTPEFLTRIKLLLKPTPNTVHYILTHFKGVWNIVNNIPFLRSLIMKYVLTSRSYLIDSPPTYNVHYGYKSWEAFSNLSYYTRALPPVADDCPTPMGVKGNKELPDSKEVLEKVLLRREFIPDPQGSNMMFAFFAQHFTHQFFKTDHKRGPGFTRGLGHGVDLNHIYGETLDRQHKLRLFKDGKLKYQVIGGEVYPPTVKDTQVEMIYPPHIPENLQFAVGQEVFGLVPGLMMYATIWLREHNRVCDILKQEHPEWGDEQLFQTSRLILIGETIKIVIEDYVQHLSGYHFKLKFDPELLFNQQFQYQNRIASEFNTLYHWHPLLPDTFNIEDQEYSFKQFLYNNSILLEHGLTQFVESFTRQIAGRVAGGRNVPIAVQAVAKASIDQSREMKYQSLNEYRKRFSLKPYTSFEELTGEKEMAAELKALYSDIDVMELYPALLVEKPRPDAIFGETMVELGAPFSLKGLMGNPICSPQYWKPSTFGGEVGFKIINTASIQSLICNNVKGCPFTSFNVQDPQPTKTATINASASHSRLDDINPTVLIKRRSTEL
Kind of assay: Inhibition of COX2-mediated PGE2 production in LPS-stimulated mouse RAW264.7 cells by enzyme immunoassay.

Assay [2] has as its target T2, Prostaglandin G/H synthase 2 (Homo sapiens, UniProt P35354).
T2 sequence (P35354 whole entry): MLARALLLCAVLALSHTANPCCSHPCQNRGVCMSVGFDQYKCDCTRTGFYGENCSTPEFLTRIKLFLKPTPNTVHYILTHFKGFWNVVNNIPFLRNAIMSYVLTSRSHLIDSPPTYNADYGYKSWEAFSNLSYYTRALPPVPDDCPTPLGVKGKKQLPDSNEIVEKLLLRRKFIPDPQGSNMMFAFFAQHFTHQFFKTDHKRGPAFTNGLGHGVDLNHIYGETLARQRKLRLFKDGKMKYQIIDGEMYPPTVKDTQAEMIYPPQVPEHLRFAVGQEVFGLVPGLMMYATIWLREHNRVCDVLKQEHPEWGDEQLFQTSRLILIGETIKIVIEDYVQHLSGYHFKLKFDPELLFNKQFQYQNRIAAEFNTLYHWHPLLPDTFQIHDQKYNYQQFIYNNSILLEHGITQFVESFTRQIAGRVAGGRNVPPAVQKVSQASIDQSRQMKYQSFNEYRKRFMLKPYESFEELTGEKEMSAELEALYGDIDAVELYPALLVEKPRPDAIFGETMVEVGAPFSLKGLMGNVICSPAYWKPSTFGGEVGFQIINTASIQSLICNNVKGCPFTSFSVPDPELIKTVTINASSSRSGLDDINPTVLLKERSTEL
Description: Inhibition of COX2. Put shortly: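 RAW 264.7 mouse macrophage cells were plated at 2 × 10⁵ cells/well and treated with LPS for 24 h to induce COX-2, then washed. Compounds in DMSO were added in fresh medium containing arachidonic acid for 2 h. PGE₂ released into the medium was measured by EIA, and inhibition was expressed as the mean of three experiments.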

Consider `COc1c(O)cc(O)c2c(=O)cc(-c3ccccc3)oc12` [WOGONIN], for which the viability at 10 µM in the assay with RAW264.7 came to 111%. For the same compound, in assay [1], the IC50 was 1.07 µM.
For the compound `COc1ccc(/C=C/C(=O)c2ccccc2O)cc1`, the viability at 10 µM in the assay on RAW264.7 is 115%.
For `CS(=O)(=O)Nc1ccc([N+](=O)[O-])cc1OC1CCCCC1` [NS-398], in the assay on RAW264.7, the viability at 10 µM came to 104%.
With `O=C(/C=C/c1ccc(Cl)cc1)c1ccccc1O`, the viability at 10 µM with RAW264.7 turned out to be 141%.
In the case of `CC(=O)c1cc(C(C)=O)c2c(=O)cc(-c3ccccc3)oc2c1`, the IC50 in assay [2] was 2.7 µM.
With `O=C(/C=C/c1ccc(Cl)c(Cl)c1)c1ccccc1O`, the viability at 10 µM with RAW264.7 stood at 155%.
`O=C(/C=C/c1ccc(OCc2ccccc2)cc1)c1ccccc1O`: the viability at 10 µM in the assay on RAW264.7 turned out to be 99%. Further, the IC50 in assay [1] was 4.1 µM.
`O=C(/C=C/c1ccccc1)c1ccccc1O` [2'-HYDROXYCHALCONE]: the viability at 10 µM with RAW264.7 turned out to be 119%.
Still for that read-out and setting: with `Cc1ccc(/C=C/C(=O)c2ccccc2O)cc1` the figure was 152%.
On to `COc1cccc(/C=C/C(=O)c2ccccc2O)c1OC`, for which, in the assay with RAW264.7, the viability at 10 µM came to 93%. Also, the IC50 in assay [1] came out at 3.8 µM.
As for `COc1ccc(/C=C/C(=O)c2ccccc2O)cc1OCc1ccccc1`, the viability at 10 µM in the assay on RAW264.7 was 102%.
Regarding `COc1ccc(/C=C/C(=O)c2ccccc2O)cc1Br`, the viability at 10 µM with RAW264.7 was found to be 159%.
On the same count and under the same terms, with `CSc1ccc(/C=C/C(=O)c2ccccc2O)cc1` the figure was 85%; with `O=C(/C=C/c1ccc2c(c1)OCO2)c1ccccc1O`, 118%.
`O=C(/C=C/c1ccc(Br)cc1)c1ccccc1O`: the viability at 10 µM with RAW264.7 amounted to 162%.
In the case of `COc1cc(/C=C/C(=O)c2ccccc2O)cc(OC)c1OC`, the viability at 10 µM in the assay on RAW264.7 was determined as 65%. In assay [1], this compound showed an IC50 of 6.2 µM.
On to `O=C(/C=C/c1ccc(OCc2ccccc2)c(OCc2ccccc2)c1)c1ccccc1O`, for which the viability at 10 µM in the assay with RAW264.7 was determined as 103%. Further, inhibition in assay [1] was half-maximal at 4.6 µM (IC50).
For `O=C(/C=C/c1cccc(Br)c1)c1ccccc1O`, the viability at 10 µM in the assay on RAW264.7 stood at 90%.
Turning to `COc1ccc(/C=C/C(=O)c2ccccc2O)c(OC)c1`, the viability at 10 µM in the assay with RAW264.7 turned out to be 107%.
As to `O=C(/C=C/c1ccc(-c2ccccc2)cc1)c1ccccc1O`, the viability at 10 µM in the assay with RAW264.7 is 135%.
The same measure, in the same setting: with `O=C(/C=C/c1ccc(OC(F)(F)F)cc1)c1ccccc1O` the figure was 87%.
